Source: PubChem BioAssay
TRPC6 inhibitor: mouse TRPC6 channel inhibition | 310,000 compounds, 1.1% hits | B-score at 10 µM | Q61143 | HEK293-TRPC6, membrane potential dye, ACh-evoked depolarization; active compounds read low;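 active means B-score under library mean minus 3 SD, initial fluorescence not abnormally high, positive integrated signal ratio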;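 further: B-score derived from integrated fluorescence ratio over the kinetic read; more negative B-score means stronger inhibition of depolarization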
Target sequence (Q61143 whole entry, looked up): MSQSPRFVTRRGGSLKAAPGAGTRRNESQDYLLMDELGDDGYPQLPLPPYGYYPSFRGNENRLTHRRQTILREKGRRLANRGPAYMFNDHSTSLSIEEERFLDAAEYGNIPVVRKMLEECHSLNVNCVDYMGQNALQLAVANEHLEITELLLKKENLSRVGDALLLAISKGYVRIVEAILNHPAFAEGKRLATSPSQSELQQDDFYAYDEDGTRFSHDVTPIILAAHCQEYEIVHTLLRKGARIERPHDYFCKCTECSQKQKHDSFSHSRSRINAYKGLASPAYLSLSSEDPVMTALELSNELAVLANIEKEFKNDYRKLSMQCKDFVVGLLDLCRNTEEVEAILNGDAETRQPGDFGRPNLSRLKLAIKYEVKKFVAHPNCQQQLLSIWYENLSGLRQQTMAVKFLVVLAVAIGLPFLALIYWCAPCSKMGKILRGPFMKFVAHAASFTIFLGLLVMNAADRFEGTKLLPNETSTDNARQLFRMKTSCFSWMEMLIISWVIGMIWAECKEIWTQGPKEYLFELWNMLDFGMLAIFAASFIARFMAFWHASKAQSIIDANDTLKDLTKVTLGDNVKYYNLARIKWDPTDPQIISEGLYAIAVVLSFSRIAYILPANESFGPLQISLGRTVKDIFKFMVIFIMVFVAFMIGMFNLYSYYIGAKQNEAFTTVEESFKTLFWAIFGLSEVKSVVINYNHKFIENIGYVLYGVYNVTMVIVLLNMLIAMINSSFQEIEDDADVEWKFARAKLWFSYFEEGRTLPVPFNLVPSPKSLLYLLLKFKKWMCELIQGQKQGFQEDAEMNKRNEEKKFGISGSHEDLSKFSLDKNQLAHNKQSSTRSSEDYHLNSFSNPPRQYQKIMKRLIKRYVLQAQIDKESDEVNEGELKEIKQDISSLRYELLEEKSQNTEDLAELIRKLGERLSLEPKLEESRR
TRPC4 act: opens the mouse TRPC4 cation channel | AID 2237 | 310,000 compounds, 0.49% hits | HEK293 TRPC4beta/mu-opioid, Fluo4 calcium fluorescence; active compounds read high | B-score at 10 µM | Q9QUQ5;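 active means B-score above 5 SD of library B-scores, and initial fluorescence ratio not above library mean plus 5 SD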;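 further: positive B-score marks a calcium rise read as TRPC4 activation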
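Technique: kinetic Fluo4 calcium fluorescence; Test system: TRPC4beta and mu-opioid receptor HEK293 stable cells; Measure: B-scored integrated calcium fluorescence ratio; Benchmarks: low control buffer alone, high control maximal DAMGO; Schedule: 45 min room-temperature Fluo4 loading, 110 s read.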
TRPC6 activator: activates the mouse TRPC6 cation channel | Q61143 | HEK293-TRPC6 membrane potential dye fluorescence; active compounds read high | 310,000 compounds, 0.13% hits | B-score at 10 µM;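 active means B-score of the integrated fluorescence ratio above library mean plus 3 SD, and starting fluorescence ratio within library mean plus 5 SD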;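 further: higher score means more depolarization so channel activation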
DSG3 Ab inh: human desmoglein-3 autoantibody binding inhibition; binding (percent of control), % at 10 µM; 310,000 compounds, 0.48% hits; DSG3-coupled beads, scFv-anti-DSG3-GFP binding, flow cytometry; active compounds read low; P32926; AID 588358;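 active means binding more than 3 SD below its plate's average and above zero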;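 further: hits lower antibody fragment binding to DSG3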
TRPC4 PAM: allosteric potentiators of mouse TRPC4 channel; HEK293 TRPC4beta/mu-opioid, DAMGO EC20, Fluo-4 Ca2+ flux; active compounds read high; B-score at 10 µM; 310,000 compounds, 0.42% hits; AID 2227;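 active means B-score of calcium response area above 5 SD of library B-scores, with initial fluorescence ratio within 5 SD of library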;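 further: B-score of integrated fluorescence ratio over time as area under calcium response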
TRPC4 inh: blocks the mouse TRPC4 cation channel; Q9QUQ5; HEK293 TRPC4beta/mu-opioid, DAMGO-evoked Fluo4 calcium flux; active compounds read low; B-score at 10 µM; 300,000 compounds, 0.39% hits;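 active means B-score over 3 SD under the library average, no early fluorescence shift, positive overall ratio signal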
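Signal: kinetic Fluo4 fluorescence imaging of calcium influx. Material: stable TRPC4beta/mu-opioid receptor HEK293 cells. Probe or stimulus: DAMGO in two steps, submaximal then maximal.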
* hit, by the source's call. Shown are actives, neighbours in structure and some others; about 2.5% of the full set was active somewhere.

Screening CCCc1nc2nc(C)c(NS(=O)(=O)c3ccc(Cl)cc3)c(=O)n2[nH]1 returned TRPC6 inhibitor inactive, TRPC4 act inactive, TRPC6 activator inactive, DSG3 Ab inh 103, TRPC4 PAM inactive and TRPC4 inh inactive.
Screening Clc1ccc(OCCCNCc2ccccc2)c2ccccc12 returned TRPC6 inhibitor inactive, TRPC4 act 56*, TRPC6 activator inactive, DSG3 Ab inh 110, TRPC4 PAM inactive and TRPC4 inh inactive.
Cc1c2ccccc2nc2c(F)c(N(C)C)c(F)c(F)c12 was read as TRPC6 inhibitor inactive, TRPC4 act inactive, TRPC6 activator inactive, DSG3 Ab inh 123, TRPC4 PAM inactive and TRPC4 inh inactive.
For COc1ccc(-n2c(=O)c3c4c(sc3n3c(=S)[nH]nc23)CCCC4)cc1 the results were TRPC6 inhibitor inactive, TRPC4 act inactive, TRPC6 activator inactive, DSG3 Ab inh 103, TRPC4 PAM inactive and TRPC4 inh inactive.
For Cc1c(C(=O)N2CCCC2)oc2c1-c1nn(CC(=O)NCCCN3CCCCC3)cc1CC2 the results were TRPC6 inhibitor inactive, TRPC4 act inactive, TRPC6 activator inactive, DSG3 Ab inh 101, TRPC4 PAM 11* and TRPC4 inh inactive.
`CCCCCCNC(=O)c1cc(S(=O)(=O)N2CCc3ccccc32)ccc1F` gave TRPC6 inhibitor inactive, TRPC4 act inactive, TRPC6 activator inactive, DSG3 Ab inh 87*, TRPC4 PAM inactive and TRPC4 inh inactive.
CCCN(CC(=O)Nc1cc(Cl)ccc1Cl)C(=O)c1ccccc1SCC(=O)N1CCCC1 was read as TRPC6 inhibitor inactive, TRPC4 act inactive, TRPC6 activator inactive, DSG3 Ab inh 102, TRPC4 PAM inactive and TRPC4 inh inactive.
For O=C1CN(C(=O)c2cc([N+](=O)[O-])ccc2Cl)C(c2ccc(F)cc2)c2cc(F)ccc2N1 (configuration not stated) the results were TRPC6 inhibitor inactive, TRPC4 act inactive, TRPC6 activator inactive, DSG3 Ab inh 105, TRPC4 PAM inactive and TRPC4 inh inactive.
Screening COc1ccccc1Oc1nc(C)c(C(C)=O)cc1C#N returned TRPC6 inhibitor inactive, TRPC4 act inactive, TRPC6 activator inactive, DSG3 Ab inh 100, TRPC4 PAM 12* and TRPC4 inh inactive.
`O=C(CC1C(=O)NCCN1Cc1ccoc1)NCCCn1ncc2ccccc21` (configuration not stated) gave TRPC6 inhibitor inactive, TRPC4 act inactive, TRPC6 activator inactive, DSG3 Ab inh 101, TRPC4 PAM inactive and TRPC4 inh inactive.
For CC(C)c1ccc(NC(=O)N(CCc2nc3ccccc3[nH]2)C2CCCC2)cc1 the results were TRPC6 inhibitor inactive, TRPC4 act 75*, TRPC6 activator inactive, DSG3 Ab inh 104, TRPC4 PAM inactive and TRPC4 inh -7*.
For CCCC(O)(c1ccccc1)C(CN1CCOCC1)c1ccccc1 (configuration not stated) the results were TRPC6 inhibitor inactive, TRPC4 act inactive, TRPC6 activator inactive, DSG3 Ab inh 95, TRPC4 PAM inactive and TRPC4 inh inactive.
Screening Cc1ccc2c(C)c(C(=O)N3CCC(O)(c4ccccc4)CC3)oc2c1C returned TRPC6 inhibitor inactive, TRPC4 act inactive, TRPC6 activator inactive, DSG3 Ab inh 94, TRPC4 PAM 13* and TRPC4 inh inactive.
CCCCCC(C)NC(=O)c1cc(S(=O)(=O)N2CCCCC2)ccc1N1CCOCC1 (configuration not stated) was read as DSG3 Ab inh 97.
O=C(O)CN1C(c2ccccc2O)Nc2ccc(Br)cc2C1c1ccccc1 (configuration not stated) was read as TRPC6 inhibitor inactive, TRPC4 act inactive, TRPC6 activator inactive, TRPC4 PAM inactive and TRPC4 inh -5*.
Screening OC(C#CCN1CCOCC1)c1cccs1 (configuration not stated) returned TRPC6 inhibitor inactive, TRPC4 act 77*, TRPC6 activator inactive, TRPC4 PAM inactive and TRPC4 inh inactive.
`O=C(CCC(=O)c1ccc(F)cc1)Nc1cccc(Br)c1` gave TRPC6 inhibitor inactive, TRPC4 act inactive, TRPC6 activator inactive, DSG3 Ab inh 99, TRPC4 PAM inactive and TRPC4 inh inactive.
`C=CCn1c(CCNC(=O)C(C)(C)C)nc2ccccc21` gave TRPC6 inhibitor inactive, TRPC4 act 146*, TRPC6 activator inactive, DSG3 Ab inh 102, TRPC4 PAM inactive and TRPC4 inh inactive.
COc1ccc(-n2c(-c3ccc(Br)cc3)nc(=S)c3c2CCCC3)cc1 was read as TRPC6 inhibitor inactive, TRPC4 act inactive, TRPC6 activator inactive, TRPC4 PAM inactive and TRPC4 inh inactive.
CC(=O)c1ccc(C(=O)Nc2nnc(-c3ccc(Cl)cc3)o2)cc1 was read as TRPC6 inhibitor inactive, TRPC4 act inactive, TRPC6 activator inactive, DSG3 Ab inh 105, TRPC4 PAM inactive and TRPC4 inh inactive.
Screening Cn1ncc(Cl)c1C(=O)N/N=C/c1cc2c(cc1[N+](=O)[O-])OCO2 returned TRPC6 inhibitor inactive, TRPC4 act inactive, TRPC6 activator inactive, DSG3 Ab inh 71*, TRPC4 PAM inactive and TRPC4 inh inactive.
`CCC(=O)c1ccc(OCC(=O)Nc2ccc3c(c2)OCCO3)cc1` gave DSG3 Ab inh -3.4*.
Screening CN(C(=O)c1ccc(Oc2ccc([N+](=O)[O-])cc2)cc1)C1CCCCC1 returned TRPC6 inhibitor inactive, TRPC4 act inactive, TRPC6 activator inactive, DSG3 Ab inh 92*, TRPC4 PAM inactive and TRPC4 inh inactive.
Screening Cc1nn(C(=O)c2cccnc2)c(C)c1C returned TRPC6 inhibitor inactive, TRPC4 act inactive, TRPC6 activator inactive, DSG3 Ab inh 101, TRPC4 PAM inactive and TRPC4 inh inactive.
For COc1ccccc1C(=O)Nc1c(C(=O)N(CCN(C)C)Cc2ccco2)oc2ccccc12 the results were TRPC6 inhibitor inactive, TRPC4 act inactive, TRPC6 activator inactive, DSG3 Ab inh 107, TRPC4 PAM inactive and TRPC4 inh inactive.
Screening O=C(CCN1C(=O)/C(=C/c2cccc(Br)c2)SC1=S)NNC(=O)c1cccnc1 returned TRPC6 inhibitor inactive, TRPC4 act inactive, TRPC6 activator inactive, DSG3 Ab inh 83*, TRPC4 PAM inactive and TRPC4 inh inactive.
Screening CC(C)Cc1cc(C(=O)Nc2cc(Cl)ccc2Cl)no1 returned TRPC6 inhibitor inactive, TRPC4 act inactive, TRPC6 activator inactive, DSG3 Ab inh -39*, TRPC4 PAM inactive and TRPC4 inh inactive.
